Experimental data taken from ChEMBL document CHEMBL5038617, “1,2,4-Triazole-3-thione compounds with a 4-ethyl alkyl/aryl sulfide substituent are broad-spectrum metallo-β-lactamase inhibitors with re-sensitization activity” (Eur J Med Chem, 2021).

Assays:
Bacteria [1] = test: Inhibition of bacterial Metallo-beta-lactamase VIM-1 (unknown origin) assessed as substrate hydrolysis at 25 uM using meropenem as substrate by UV-visible spectrometry analysis
How it was run: (§1)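 Purified MBL enzyme at 1–70 nM final, in 50 mM HEPES pH 7.5 at 30 °C with 0.5% DMSO. Reporter substrate 150 µM imipenem or meropenem; hydrolysis read at 300 nm. […] Ki measured when inhibition exceeded 75%, by competitive-model v0/vi vs [I] slope or Dixon plot. Some runs used 10 min enzyme–inhibitor preincubation. Triplicate.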

Bacteria [2] = test: Inhibition of bacterial Metallo-beta-lactamase VIM-4 (unknown origin) assessed as substrate hydrolysis at 25 uM using meropenem as substrate by UV-visible spectrometry analysis; how it was run: as §1
Bacteria [3] = test: Inhibition of bacterial New Delhi metallo-beta-lactamase 1 (unknown origin) assessed as substrate hydrolysis at 100 uM using meropenem as substrate by UV-visible spectrometry analysis; how it was run: as §1
Bacteria [4] = test: Inhibition of bacterial Metallo-beta-lactamase VIM-2 (unknown origin) assessed as substrate hydrolysis at 100 uM using meropenem as substrate by UV-visible spectrometry analysis; how it was run: as §1
Bacteria [5] = test: Inhibition of bacterial Metallo-beta-lactamase IMP-1 (unknown origin) assessed as substrate hydrolysis at 100 uM using meropenem as substrate by UV-visible spectrometry analysis; how it was run: as §1
[6] = Inhibition of bacterial Metallo-beta-lactamase VIM-4 (unknown origin) assessed as substrate hydrolysis using meropenem as substrate by UV-visible spectrometry analysis; parameters: species or system Bacteria; how it was run: as §1
HeLa = test: Cytotoxicity against human HeLa cells assessed as LDH release measured after 24 hrs by CytoTox96 nonradioactive assay; format: functional, cell-based
How it was run: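 HeLa cells (20,000/well) incubated 24 h at 37 °C, 5% CO2 in DMEM with 10% FBS, 4.5 mg/mL glucose and 2 mM L-glutamine, with compound up to 250 µM. LDH release measured. Medium-only control and Triton X-100 maximum-release control included. % cytotoxicity = 100 × sample/maximum release. IC50 taken as 50% cytotoxicity.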

Klebsiella pneumoniae [7] = test: Synergistic antibacterial activity against Klebsiella pneumonia 7023 clinical isolate strain producing Metallo-beta-lactamase VIM-1 assessed as meropenem MIC in presence of meropenem incubated for 24 hrs by broth microdilution method; format: functional
How it was run: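 CLSI broth microdilution in Mueller-Hinton broth with 5 × 10^4 CFU/well. Meropenem two-fold serial dilutions tested with and without inhibitor fixed at 32 µg/mL, inhibitor added before antibiotic. DMSO ≤1%. […] Growth controls included. Triplicate.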

[8] = Inhibition of bacterial Metallo-beta-lactamase VIM-1 (unknown origin) assessed as substrate hydrolysis using meropenem as substrate by UV-visible spectrometry analysis; parameters: species or system Bacteria; how it was run: as §1
[9] = Inhibition of bacterial Metallo-beta-lactamase VIM-2 (unknown origin) assessed as substrate hydrolysis using meropenem as substrate by UV-visible spectrometry analysis; parameters: species or system Bacteria; how it was run: as §1
[10] = Inhibition of bacterial Metallo-beta-lactamase IMP-1 (unknown origin) assessed as substrate hydrolysis using meropenem as substrate by UV-visible spectrometry analysis; parameters: species or system Bacteria; how it was run: as §1
[11] = Inhibition of bacterial New Delhi metallo-beta-lactamase 1 (unknown origin) assessed as substrate hydrolysis using meropenem as substrate by UV-visible spectrometry analysis; parameters: species or system Bacteria; how it was run: as §1
Klebsiella pneumoniae [12] = test: Synergistic antibacterial activity against Klebsiella pneumonia VA 416/02 clinical isolate strain producing Metallo-beta-lactamase VIM-4 assessed as meropenem MIC in presence of meropenem incubated for 24 hrs by broth microdilution method; conditions: VA 416/02, 24 h
[13] = Cytotoxicity against human PBMC cells assessed as cell viability measured after 24 hrs by flowcytometry method; format: toxicity, cell-based; conditions: for IC50: pbmc; for IC50 at 24 h: human, PBMC cells
How it was run: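 PBMC from four individual donors were isolated by density centrifugation, frozen, thawed and resuspended at 1.10e6/mL in RPMI with 10% FBS. Compound added from 20 mM DMSO stock by serial dilution in RPMI; final concentrations 500–7.8 µM, in duplicate. After 24 h, live cells counted by flow cytometry using FSC/SSC gating. IC50 calculated for each donor.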

A549 = test: Cytotoxicity against human A549 cells assessed as cell viability measured after 48 hrs by RealTime-glo MT assay; format: functional, cell-based; conditions: A549, 48 h
How it was run: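 A549 cells incubated up to 48 h in DMEM with varying compound concentrations. Viable cell number read by bioluminescent real-time viability assay (NanoLuc luciferase with cell-permeant prosubstrate). Viability expressed relative to DMSO-only control culture, and IC50 derived.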

[14] = biological target: Hydroxyacylglutathione hydrolase, mitochondrial (Homo sapiens, UniProt Q16775); test: Inhibition of recombinant human Glyoxalase-2 assessed as reduction of substrate level using S-D-lactoylglutathione as substrate by spectrophotometric method
How it was run: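 Recombinant human glyoxalase II (5–25 nM) in 100 mM MOPS pH 7.2 at 25 °C. Substrate S-D-lactoylglutathione loss followed at 240 nm (ε 3.1 mM−1cm−1). Inhibitor in DMSO added to the substrate mix, and the reaction started with enzyme. Duplicate.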

Bacteria [15] = test: Inhibition of bacterial Metallo-beta-lactamase VIM-1 (unknown origin) assessed as substrate hydrolysis at 100 uM using meropenem as substrate by UV-visible spectrometry analysis; how it was run: as §1
Bacteria [16] = test: Inhibition of bacterial Metallo-beta-lactamase VIM-4 (unknown origin) assessed as substrate hydrolysis at 100 uM using meropenem as substrate by UV-visible spectrometry analysis; how it was run: as §1
Bacteria [17] = test: Inhibition of bacterial Metallo-beta-lactamase IMP-1 (unknown origin) assessed as substrate hydrolysis at 25 uM using meropenem as substrate by UV-visible spectrometry analysis; how it was run: as §1
Bacteria [18] = test: Inhibition of bacterial Metallo-beta-lactamase VIM-2 (unknown origin) assessed as substrate hydrolysis at 25 uM using meropenem as substrate by UV-visible spectrometry analysis; how it was run: as §1

Row | SMILES | inhibition (Bacteria [3]) | inhibition (Bacteria [4]) | inhibition (Bacteria [5]) | Ki [6] | IC50 (HeLa) | MIC (Klebsiella pneumoniae [7]) | Ki [8] | Ki [9] | Ki [10] | Ki [11] | MIC (Klebsiella pneumoniae [12]) | other results
1 | S=c1[nH]nc(-c2ccc(-c3ccccc3)cc2)n1CCSCc1ccccc1 | < 30% | < 30% | 60% | – | – | – | – | – | – | – | – | inhibition (Bacteria [1]): < 15%; inhibition (Bacteria [2]): < 15%
2 | Cc1ccccc1-c1n[nH]c(=S)n1CCSCc1ccccc1 | – | – | – | 0.5 µM | 121 µM | 4 µg/mL | 0.4 µM | 0.8 µM | 44 µM | 13 µM | 2 µg/mL | –
3 | Cn1cccc1-c1n[nH]c(=S)n1CCSCc1ccccc1 | 75% | – | – | 0.25 µM | > 250 µM | 2 µg/mL | 0.23 µM | 0.34 µM | 9.04 µM | 28 µM | 1 µg/mL | IC50 [13]: Non-Toxic; IC50 (A549): > 250 µM
4 | S=c1[nH]nc(-c2ccccc2)n1CCSCc1ccccc1 | – | – | – | 0.31 µM | 152 µM | 2 µg/mL | 0.21 µM | 0.24 µM | 19.6 µM | 22.3 µM | 4 µg/mL | IC50 [13]: Non-Toxic; IC50 [14]: 52 µM
5 | S=c1[nH]nc(-c2ccccc2)n1CCSc1nc2ccccc2s1 | < 30% | 30% | 47% | – | – | – | – | – | – | – | – | inhibition (Bacteria [15]): < 30%; inhibition (Bacteria [16]): 44%
6 | S=c1[nH]nc(-c2ccccc2)n1CCSc1nc(-c2ccccc2)n[nH]1 | < 30% | 44% | 32% | – | – | – | – | – | – | – | – | inhibition (Bacteria [15]): < 30%; inhibition (Bacteria [16]): 52%
7 | FC(F)(F)c1cc(SCCn2c(-c3ccccc3)n[nH]c2=S)c2ccccc2n1 | – | < 30% | < 30% | – | – | – | – | – | – | 12.9 µM | – | inhibition (Bacteria [15]): 37%; inhibition (Bacteria [16]): < 30%
8 | S=c1[nH]nc(-c2cccc(-c3ccccc3)c2)n1CCSCc1ccccc1 | < 30% | – | – | 0.89 µM | – | 16 µg/mL | – | – | – | – | 16 µg/mL | inhibition (Bacteria [17]): 21%; inhibition (Bacteria [18]): < 15%
9 | O=[N+]([O-])c1ccc(O)c(CSCCn2c(-c3ccccc3)n[nH]c2=S)c1 | – | – | 62% | 0.25 µM | > 250 µM | 1 µg/mL | 0.58 µM | 0.21 µM | – | 11.9 µM | 4 µg/mL | IC50 at 24 h [13]: > 500 µM; IC50 (A549): 125 µM
10 | S=c1[nH]nc(Cc2ccc3ccccc3c2)n1CCSCc1ccccc1 | < 30% | < 30% | 70% | – | – | – | – | – | – | – | – | inhibition (Bacteria [1]): < 15%; inhibition (Bacteria [2]): 23%
11 | Fc1ccccc1CSCCn1c(-c2ccccc2)n[nH]c1=S | – | – | – | 0.32 µM | 165 µM | 1 µg/mL | 0.59 µM | 0.28 µM | 12.1 µM | 11.9 µM | 2 µg/mL | IC50 at 24 h [13]: 175 µM
12 | O=C(O)C(CSCCn1c(-c2ccccc2)n[nH]c1=S)c1ccccc1 (configuration not stated) | – | – | – | 0.22 µM | > 250 µM | 2 µg/mL | 0.48 µM | 0.6 µM | 35 µM | 6 µM | 4 µg/mL | –
